The source made the active and inactive calls. The calls are words filed in the database; no cut-off is given here. Starred links: 1 amine or outer side, 2 acyl side, 3 side chain; linkers in the order of their positions; H or OH if unused. Positions of bridges follow the written chain, without caps; N, C: chain ends. Non-standard residues stand in square brackets, D forms with d. Residues, ends and D or L forms follow the SMILES beside them. *: point of attachment. hTyr(3S-OH,4S-OH,3'-OSO3H) = N[C@H](C(=O)O)[C@H](O)[C@@H](O)c1ccc(O)c(OS(=O)(=O)O)c1; Orn(4R-OH,5R-OH) = O=C([C@H](C[C@@H](O)[C@@H](O)N[*:3])N[*:1])[*:2]; Pro(3S-OH,4S-Me) = C[C@H]1CN[C@H](C(=O)O)[C@H]1O; X1 = CCCCCOc1ccc(-c2cc(-c3ccc(C(=O)*)cc3)no2)cc1; Gln(3R-OH) = NC(=O)C[C@@H](O)[C@H](N)C(=O)O; Hyp = O=C(O)[C@@H]1C[C@@H](O)CN1

The values below come from ChEMBL document CHEMBL1275536, “Efficacy of single-dose liposomal amphotericin B or micafungin prophylaxis in a neutropenic murine model of invasive pulmonary aspergillosis” (2008).

Test [1] has as its system Aspergillus fumigatus. Kind of test: Antifungal activity against Aspergillus fumigatus 293 by broth-microdilution. The test is classed as functional. The following applies: read-out: MEC. In short, it runs like this:
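Broth microdilution following CLSI (NCCLS) approved standard M38-A. Amphotericin B read as MIC; micafungin read as minimum effective concentration.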

The subject of test [2] is Aspergillus fumigatus. Description: Antifungal activity against Aspergillus fumigatus 293 by Etest. The test is classed as functional. In short, it runs like this: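 Susceptibility of A. fumigatus 293 by Etest. Amphotericin B read as MIC; micafungin read as minimum effective concentration.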
In test [3] the test system is Aspergillus fumigatus. Description: Antifungal activity against Aspergillus fumigatus 293 infected in neutropenic BALB/c mouse assessed as mouse survival at 5 mg/kg, ip administered as single dose 24 hrs prior to infection measured after 7 days relative to untreated control. To be noted: route intraperitoneal. The test is classed as functional. Put shortly: (§1)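 Female BALB/c mice, 8 weeks old, 18-22 g. Neutropenia by cyclophosphamide 150 mg/kg i.p. on days −4, −1 and +3, plus cortisone acetate 250 mg/kg i.p. on day −1. Under isoflurane, 2.5 × 10^6 conidia given intranasally. Drug diluted in D5W, given once i.p. 24 h pre-infection; D5W controls; n = 20/group. Morbidity monitored 7 days; log-rank test.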

The test system of test [4] is Aspergillus fumigatus. Kind of test: Antifungal activity against Aspergillus fumigatus 293 infected in neutropenic BALB/c mouse assessed as mouse survival at 20 mg/kg, ip administered as single dose 24 hrs before infection measured after 7 days relative to untreated control. The following applies: route intraperitoneal. The test is classed as functional. Put shortly: as §1

In test [5] the test system is Aspergillus fumigatus. Description: Antifungal activity against Aspergillus fumigatus 293 infected in neutropenic BALB/c mouse lung assessed as log reduction in fungal burden at 5 mg/kg, ip administered as single dose 24 hrs before infection. The test is classed as functional. The following applies: route intraperitoneal. Put shortly:
(§2)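 Same neutropenic BALB/c intranasal-challenge model; single i.p. dose in D5W given 24 h pre-infection; D5W controls. Lungs from 10-20 mice/group taken at day +7, or earlier at moribund euthanasia. A. fumigatus DNA quantified by real-time PCR as conidial equivalents; reduction expressed as log10 of median versus control.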

The test system of test [6] is Aspergillus fumigatus. Description: Antifungal activity against Aspergillus fumigatus 293 infected in neutropenic BALB/c mouse lung assessed as log reduction in fungal burden at 20 mg/kg, ip administered as single dose 24 hrs before infection. The test is classed as functional. The following applies: route intraperitoneal. Put shortly:
as §2

Test [7] concerns Aspergillus fumigatus. Kind of test: Antifungal activity against Aspergillus fumigatus 293 infected in neutropenic BALB/c mouse lung assessed as log reduction in fungal burden at 10 mg/kg, ip administered as single dose 24 hrs before infection. The test is classed as functional. To be noted: route intraperitoneal. Put shortly: as §2
The subject of test [8] is Aspergillus fumigatus. Description: Antifungal activity against Aspergillus fumigatus 293 infected in neutropenic BALB/c mouse lung assessed as swollen dysmorphic hyphal clusters at 20 mg/kg, ip administered as single dose 24 hrs before infection by light microscopy. The test is classed as functional, organism-based. Also on record: dose 20 mg/kg. Put shortly: (§3)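 Repeat experiments in the neutropenic intranasal-challenge model, five mice per dose, single i.p. dose 24 h pre-infection. Day +7 lungs fixed in 10% formaldehyde and stained with Grocott methenamine silver. Hyphal morphology and density assessed by light microscopy at ×100 and ×400.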

Test [9] concerns Aspergillus fumigatus. Kind of test: Antifungal activity against Aspergillus fumigatus 293 infected in neutropenic BALB/c mouse lung assessed as swollen dysmorphic hyphal clusters at 10 mg/kg, ip administered as single dose 24 hrs before infection by light microscopy. The test is classed as functional, organism-based. Also on record: dose 10 mg/kg. Put shortly: as §3

For the molecule `C[C@@H]1[C@H](O)[C@@H](C)/C=C/C=C/C=C/C=C/C=C/C=C/C=C/[C@H](O[C@@H]2O[C@H](C)[C@@H](O)[C@H](N)[C@@H]2O)C[C@@H]2O[C@](O)(C[C@@H](O)C[C@@H](O)[C@H](O)CC[C@@H](O)C[C@@H](O)CC(=O)O[C@H]1C)C[C@H](O)[C@H]2C(=O)O` [AMPHOTERICIN B], in the test on Aspergillus fumigatus [1], the minimal effective concentration is 0.25 µg/mL.

Take `CCCCCOc1ccc(-c2cc(-c3ccc(C(=O)N[C@H]4C[C@@H](O)[C@@H](O)NC(=O)[C@@H]5[C@@H](O)[C@@H](C)CN5C(=O)[C@H]([C@H](O)CC(N)=O)NC(=O)[C@H]([C@H](O)[C@@H](O)c5ccc(O)c(OS(=O)(=O)O)c5)NC(=O)[C@@H]5C[C@@H](O)CN5C(=O)[C@H]([C@@H](C)O)NC4=O)cc3)no2)cc1` [MICAFUNGIN] (X1-[Orn(4R-OH,5R-OH)]T[Hyp][hTyr(3S-OH,4S-OH,3'-OSO3H)][Gln(3R-OH)][Pro(3S-OH,4S-Me)]; lactam 1-C): the MEC in the test on Aspergillus fumigatus [2] is 0.25 µg/mL. Besides, the Activity in the test with Aspergillus fumigatus [3] and with Aspergillus fumigatus [4] was 55% in each case. Besides, the FC in the test with Aspergillus fumigatus [5] is 1.3; in the test with Aspergillus fumigatus [6] it was 0.7; in the test with Aspergillus fumigatus [7] it was 1.3. Moreover, the result in the test on Aspergillus fumigatus [8] and in the test on Aspergillus fumigatus [9] was Active. For the same molecule, the minimal effective concentration with Aspergillus fumigatus [1] came out at 0.25 µg/mL.
